Tested on: U2OS
Assay: Multiplex assay against U2OS
Type: toxicity, cell-based
Settings: human
In short: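 With compound added, live cells were imaged on a CQ1 microscope at 37°C and 5% CO2; staining with Hoechst33342, BioTracker Green Microtubule Cytoskeleton Dye, MitoTracker Red and Annexin V Alexa Fluor 680 had been done at seeding. The CellPathfinder machine-learning gating scheme split cells into Hoechst high-intensity objects or normal cells, normal cells into healthy, pyknosed or fragmented nuclei, and pyknosed cells into mitotic or apoptotic. The tubulin, mitochondrial-mass and membrane-permeability phenotypes are per cents of healthy-nucleus cells.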

[1] = 12 h, 1 µM, compound concentration 1 uM, replicate 1
[2] = 12 h, 1 µM, compound concentration 1 uM, replicate 2
[3] = 12 h, 10 µM, compound concentration 10 uM, replicate 1
[4] = 12 h, 10 µM, compound concentration 10 uM, replicate 2
[5] = 24 h, 1 µM, compound concentration 1 uM, replicate 1
[6] = 24 h, 1 µM, compound concentration 1 uM, replicate 2
[7] = 24 h, 10 µM, compound concentration 10 uM, replicate 1
[8] = 24 h, 10 µM, compound concentration 10 uM, replicate 2
[9] = 48 h, 1 µM, compound concentration 1 uM, replicate 1
[10] = 48 h, 1 µM, compound concentration 1 uM, replicate 2
[11] = 48 h, 10 µM, compound concentration 10 uM, replicate 1
[12] = 48 h, 10 µM, compound concentration 10 uM, replicate 2

Cl.Clc1ccc2nsnc2c1NC1=NCCN1 [TIZANIDINE HYDROCHLORIDE]
Population Apoptotic (%) [1]: 82%
Population Fragmented Nuclei (%) [1]: 20%
Population Healthy Nuclei (%) [1]: 73%
Population Hoechst High Intensity Objects (%) [1]: 2%
Population Membrane Permeable-Phenotype (%) [1]: 6%
Population Mitochondria Different-Phenotype (%) [1]: 1%
Population Mitotic Cells (%) [1]: 17%
Population Normal (%) [1]: 97%
Population Pyknosed Nuclei (%) [1]: 5%
Population Tubulin-Different-Phenotype (%) [1]: 2%
Total Cell Count [1]: 306
Population Apoptotic (%) [2]: 85%
Population Fragmented Nuclei (%) [2]: 10%
Population Healthy Nuclei (%) [2]: 78%
Population Hoechst High Intensity Objects (%) [2]: 1%
Population Membrane Permeable-Phenotype (%) [2]: 3%
Population Mitochondria Different-Phenotype (%) [2]: 2%
Population Mitotic Cells (%) [2]: 14%
Population Normal (%) [2]: 98%
Population Pyknosed Nuclei (%) [2]: 10%
Population Tubulin-Different-Phenotype (%) [2]: 3%
Total Cell Count [2]: 140
Population Apoptotic (%) [3]: 77%
Population Fragmented Nuclei (%) [3]: 31%
Population Healthy Nuclei (%) [3]: 61%
Population Hoechst High Intensity Objects (%) [3]: 2%
Population Membrane Permeable-Phenotype (%) [3]: 7%
Population Mitochondria Different-Phenotype (%) [3]: 2%
Population Mitotic Cells (%) [3]: 22%
Population Normal (%) [3]: 97%
Population Pyknosed Nuclei (%) [3]: 6%
Population Tubulin-Different-Phenotype (%) [3]: 2%
Total Cell Count [3]: 280
Population Apoptotic (%) [4]: 90%
Population Fragmented Nuclei (%) [4]: 22%
Population Healthy Nuclei (%) [4]: 66%
Population Membrane Permeable-Phenotype (%) [4]: 14%
Population Mitochondria Different-Phenotype (%) [4]: 7%
Population Mitotic Cells (%) [4]: 10%
Population Pyknosed Nuclei (%) [4]: 10%
Population Tubulin-Different-Phenotype (%) [4]: 15%
Total Cell Count [4]: 98
Population Apoptotic (%) [5]: 90%
Population Fragmented Nuclei (%) [5]: 19%
Population Healthy Nuclei (%) [5]: 72%
Population Hoechst High Intensity Objects (%) [5]: 0%
Population Membrane Permeable-Phenotype (%) [5]: 4%
Population Mitochondria Different-Phenotype (%) [5]: 2%
Population Mitotic Cells (%) [5]: 9%
Population Normal (%) [5]: 99%
Population Pyknosed Nuclei (%) [5]: 8%
Population Tubulin-Different-Phenotype (%) [5]: 5%
Total Cell Count [5]: 381
Population Apoptotic (%) [6]: 89%
Population Fragmented Nuclei (%) [6]: 15%
Population Healthy Nuclei (%) [6]: 73%
Population Hoechst High Intensity Objects (%) [6]: 4%
Population Membrane Permeable-Phenotype (%) [6]: 7%
Population Mitochondria Different-Phenotype (%) [6]: 4%
Population Mitotic Cells (%) [6]: 10%
Population Normal (%) [6]: 95%
Population Pyknosed Nuclei (%) [6]: 11%
Population Tubulin-Different-Phenotype (%) [6]: 6%
Total Cell Count [6]: 172
Population Apoptotic (%) [7]: 65%
Population Fragmented Nuclei (%) [7]: 29%
Population Healthy Nuclei (%) [7]: 62%
Population Hoechst High Intensity Objects (%) [7]: 2%
Population Membrane Permeable-Phenotype (%) [7]: 4%
Population Mitochondria Different-Phenotype (%) [7]: 1%
Population Mitotic Cells (%) [7]: 34%
Population Normal (%) [7]: 97%
Population Pyknosed Nuclei (%) [7]: 8%
Population Tubulin-Different-Phenotype (%) [7]: 1%
Total Cell Count [7]: 327
Population Apoptotic (%) [8]: 86%
Population Fragmented Nuclei (%) [8]: 25%
Population Healthy Nuclei (%) [8]: 61%
Population Membrane Permeable-Phenotype (%) [8]: 12%
Population Mitochondria Different-Phenotype (%) [8]: 7%
Population Mitotic Cells (%) [8]: 13%
Population Pyknosed Nuclei (%) [8]: 13%
Population Tubulin-Different-Phenotype (%) [8]: 11%
Total Cell Count [8]: 118
Population Apoptotic (%) [9]: 86%
Population Fragmented Nuclei (%) [9]: 11%
Population Healthy Nuclei (%) [9]: 80%
Population Hoechst High Intensity Objects (%) [9]: 1%
Population Membrane Permeable-Phenotype (%) [9]: 2%
Population Mitochondria Different-Phenotype (%) [9]: 1%
Population Mitotic Cells (%) [9]: 13%
Population Normal (%) [9]: 98%
Population Pyknosed Nuclei (%) [9]: 7%
Population Tubulin-Different-Phenotype (%) [9]: 2%
Total Cell Count [9]: 512
Population Apoptotic (%) [10]: 90%
Population Fragmented Nuclei (%) [10]: 17%
Population Healthy Nuclei (%) [10]: 74%
Population Hoechst High Intensity Objects (%) [10]: 3%
Population Membrane Permeable-Phenotype (%) [10]: 5%
Population Mitochondria Different-Phenotype (%) [10]: 2%
Population Mitotic Cells (%) [10]: 9%
Population Normal (%) [10]: 96%
Population Pyknosed Nuclei (%) [10]: 8%
Population Tubulin-Different-Phenotype (%) [10]: 3%
Total Cell Count [10]: 260
Population Apoptotic (%) [11]: 93%
Population Fragmented Nuclei (%) [11]: 18%
Population Healthy Nuclei (%) [11]: 75%
Population Hoechst High Intensity Objects (%) [11]: 2%
Population Membrane Permeable-Phenotype (%) [11]: 5%
Population Mitochondria Different-Phenotype (%) [11]: 1%
Population Mitotic Cells (%) [11]: 6%
Population Normal (%) [11]: 97%
Population Pyknosed Nuclei (%) [11]: 6%
Population Tubulin-Different-Phenotype (%) [11]: 3%
Total Cell Count [11]: 459
Population Apoptotic (%) [12]: 76%
Population Fragmented Nuclei (%) [12]: 22%
Population Healthy Nuclei (%) [12]: 65%
Population Hoechst High Intensity Objects (%) [12]: 4%
Population Membrane Permeable-Phenotype (%) [12]: 15%
Population Mitochondria Different-Phenotype (%) [12]: 5%
Population Mitotic Cells (%) [12]: 23%
Population Normal (%) [12]: 95%
Population Pyknosed Nuclei (%) [12]: 11%
Population Tubulin-Different-Phenotype (%) [12]: 7%
Total Cell Count [12]: 149

N#Cc1c(N)nc(SCc2csc(-c3ccc(Cl)cc3)n2)c(C#N)c1-c1ccc(OCCO)cc1 [CAPADENOSON]
Population Apoptotic (%) [1]: 78%
Population Fragmented Nuclei (%) [1]: 25%
Population Healthy Nuclei (%) [1]: 65%
Population Hoechst High Intensity Objects (%) [1]: 5%
Population Membrane Permeable-Phenotype (%) [1]: 14%
Population Mitochondria Different-Phenotype (%) [1]: 4%
Population Mitotic Cells (%) [1]: 21%
Population Normal (%) [1]: 94%
Population Pyknosed Nuclei (%) [1]: 8%
Population Tubulin-Different-Phenotype (%) [1]: 10%
Total Cell Count [1]: 236
Population Apoptotic (%) [2]: 80%
Population Fragmented Nuclei (%) [2]: 18%
Population Healthy Nuclei (%) [2]: 75%
Population Hoechst High Intensity Objects (%) [2]: 1%
Population Membrane Permeable-Phenotype (%) [2]: 5%
Population Mitochondria Different-Phenotype (%) [2]: 2%
Population Mitotic Cells (%) [2]: 20%
Population Normal (%) [2]: 98%
Population Pyknosed Nuclei (%) [2]: 6%
Population Tubulin-Different-Phenotype (%) [2]: 1%
Total Cell Count [2]: 150
Population Apoptotic (%) [3]: 64%
Population Fragmented Nuclei (%) [3]: 35%
Population Healthy Nuclei (%) [3]: 40%
Population Hoechst High Intensity Objects (%) [3]: 5%
Population Membrane Permeable-Phenotype (%) [3]: 70%
Population Mitochondria Different-Phenotype (%) [3]: 37%
Population Mitotic Cells (%) [3]: 35%
Population Normal (%) [3]: 94%
Population Pyknosed Nuclei (%) [3]: 24%
Population Tubulin-Different-Phenotype (%) [3]: 65%
Total Cell Count [3]: 255
Population Apoptotic (%) [4]: 68%
Population Fragmented Nuclei (%) [4]: 24%
Population Healthy Nuclei (%) [4]: 56%
Population Hoechst High Intensity Objects (%) [4]: 0%
Population Membrane Permeable-Phenotype (%) [4]: 49%
Population Mitochondria Different-Phenotype (%) [4]: 61%
Population Mitotic Cells (%) [4]: 31%
Population Normal (%) [4]: 99%
Population Pyknosed Nuclei (%) [4]: 18%
Population Tubulin-Different-Phenotype (%) [4]: 70%
Total Cell Count [4]: 102
Population Apoptotic (%) [5]: 87%
Population Fragmented Nuclei (%) [5]: 23%
Population Healthy Nuclei (%) [5]: 64%
Population Hoechst High Intensity Objects (%) [5]: 3%
Population Membrane Permeable-Phenotype (%) [5]: 9%
Population Mitochondria Different-Phenotype (%) [5]: 4%
Population Mitotic Cells (%) [5]: 12%
Population Normal (%) [5]: 96%
Population Pyknosed Nuclei (%) [5]: 12%
Population Tubulin-Different-Phenotype (%) [5]: 6%
Total Cell Count [5]: 263
Population Apoptotic (%) [6]: 61%
Population Fragmented Nuclei (%) [6]: 16%
Population Healthy Nuclei (%) [6]: 71%
Population Hoechst High Intensity Objects (%) [6]: 0%
Population Membrane Permeable-Phenotype (%) [6]: 5%
Population Mitochondria Different-Phenotype (%) [6]: 2%
Population Mitotic Cells (%) [6]: 38%
Population Normal (%) [6]: 99%
Population Tubulin-Different-Phenotype (%) [6]: 2%
Total Cell Count [6]: 176
Population Apoptotic (%) [7]: 71%
Population Fragmented Nuclei (%) [7]: 36%
Population Healthy Nuclei (%) [7]: 37%
Population Hoechst High Intensity Objects (%) [7]: 5%
Population Membrane Permeable-Phenotype (%) [7]: 47%
Population Mitochondria Different-Phenotype (%) [7]: 38%
Population Mitotic Cells (%) [7]: 28%
Population Normal (%) [7]: 94%
Population Pyknosed Nuclei (%) [7]: 26%
Population Tubulin-Different-Phenotype (%) [7]: 47%
Total Cell Count [7]: 253
Population Apoptotic (%) [8]: 69%
Population Fragmented Nuclei (%) [8]: 25%
Population Healthy Nuclei (%) [8]: 49%
Population Hoechst High Intensity Objects (%) [8]: 2%
Population Membrane Permeable-Phenotype (%) [8]: 34%
Population Mitochondria Different-Phenotype (%) [8]: 58%
Population Mitotic Cells (%) [8]: 30%
Population Normal (%) [8]: 97%
Population Pyknosed Nuclei (%) [8]: 24%
Population Tubulin-Different-Phenotype (%) [8]: 60%
Total Cell Count [8]: 95
Population Apoptotic (%) [9]: 80%
Population Fragmented Nuclei (%) [9]: 23%
Population Healthy Nuclei (%) [9]: 67%
Population Hoechst High Intensity Objects (%) [9]: 3%
Population Membrane Permeable-Phenotype (%) [9]: 9%
Population Mitochondria Different-Phenotype (%) [9]: 6%
Population Mitotic Cells (%) [9]: 20%
Population Normal (%) [9]: 96%
Population Pyknosed Nuclei (%) [9]: 8%
Population Tubulin-Different-Phenotype (%) [9]: 6%
Total Cell Count [9]: 355
Population Apoptotic (%) [10]: 84%
Population Fragmented Nuclei (%) [10]: 12%
Population Healthy Nuclei (%) [10]: 79%
Population Hoechst High Intensity Objects (%) [10]: 0%
Population Membrane Permeable-Phenotype (%) [10]: 6%
Population Mitochondria Different-Phenotype (%) [10]: 3%
Population Mitotic Cells (%) [10]: 15%
Population Normal (%) [10]: 99%
Population Tubulin-Different-Phenotype (%) [10]: 5%
Total Cell Count [10]: 220
Population Apoptotic (%) [11]: 86%
Population Fragmented Nuclei (%) [11]: 44%
Population Healthy Nuclei (%) [11]: 30%
Population Hoechst High Intensity Objects (%) [11]: 5%
Population Membrane Permeable-Phenotype (%) [11]: 46%
Population Mitochondria Different-Phenotype (%) [11]: 31%
Population Mitotic Cells (%) [11]: 13%
Population Normal (%) [11]: 94%
Population Pyknosed Nuclei (%) [11]: 25%
Population Tubulin-Different-Phenotype (%) [11]: 37%
Total Cell Count [11]: 285
Population Apoptotic (%) [12]: 66%
Population Fragmented Nuclei (%) [12]: 30%
Population Healthy Nuclei (%) [12]: 49%
Population Hoechst High Intensity Objects (%) [12]: 4%
Population Membrane Permeable-Phenotype (%) [12]: 45%
Population Mitochondria Different-Phenotype (%) [12]: 45%
Population Mitotic Cells (%) [12]: 33%
Population Normal (%) [12]: 95%
Population Pyknosed Nuclei (%) [12]: 20%
Population Tubulin-Different-Phenotype (%) [12]: 50%
Total Cell Count [12]: 109

Reference: ChEMBL document CHEMBL5058577, “EUbOPEN Chemogenomics Library 2 (Multiplex)” (2022)
